Results as given in ChEMBL document CHEMBL3097989, “Antimicrobial activity of de novo designed cationic peptides against multi-resistant clinical isolates” (Eur J Med Chem, 2014).
Where a SMILES comes first, the peptide text is derived from it.

What was measured:
Type in all cases: functional
Acinetobacter sp. [1] = assay: Antibacterial activity against Acinetobacter sp. M9013 clinical isolate expressing blaOXA-51 and blaIMP gene by microdilution test
Outline: (§1)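 MIC by standard broth microdilution following CLSI recommendations, in Mueller Hinton broth supplemented with Ca²⁺ (20-25mg/L) and Mg²⁺ (10-12.5mg/L); peptides tested against a panel of multi-resistant clinical isolates plus ATCC reference strains.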

Acinetobacter sp. [2] = assay: Antibacterial activity against Acinetobacter sp. M7978 clinical isolate expressing blaIMP-1 gene by microdilution test; outline: as §1
Acinetobacter sp. [3] = assay: Antibacterial activity against Acinetobacter sp. M5949 clinical isolate expressing blaOXA-23 and blaOXA-GVI gene by microdilution test; outline: as §1
Acinetobacter sp. [4] = assay: Antibacterial activity against Acinetobacter sp. PFAV1 clinical isolate expressing blaOXA-51, blaOXA-58 and blaPER gene by microdilution test; outline: as §1
Acinetobacter sp. [5] = assay: Antibacterial activity against Acinetobacter sp. M13523 clinical isolate expressing blaOXA-51 gene by microdilution test; outline: as §1
Pseudomonas aeruginosa [6] = assay: Antibacterial activity against Pseudomonas aeruginosa M7712 clinical isolate expressing blaSPM gene by microdilution test
Outline: (§2)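 MIC by standard broth microdilution following CLSI recommendations, in Mueller Hinton broth supplemented with Ca²⁺ (20-25 mg/L) and Mg²⁺ (10-12.5 mg/L); ATCC reference strains included in the panel.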

Pseudomonas aeruginosa [7] = assay: Antibacterial activity against Pseudomonas aeruginosa M7525 clinical isolate expressing blaSPM gene by microdilution test; outline: as §2
Pseudomonas aeruginosa [8] = assay: Antibacterial activity against Pseudomonas aeruginosa M7723 clinical isolate expressing blaKPC-2 gene by microdilution test; outline: as §2
Pseudomonas aeruginosa [9] = assay: Antibacterial activity against Pseudomonas aeruginosa M13513 clinical isolate expressing blaKPC-2 gene by microdilution test; outline: as §1
Pseudomonas aeruginosa [10] = assay: Antibacterial activity against Pseudomonas aeruginosa M5470 by microdilution test; outline: as §2
Pseudomonas aeruginosa [11] = assay: Antibacterial activity against Pseudomonas aeruginosa PCOS12 by microdilution test; outline: as §2
Enterococcus faecium = assay: Antibacterial activity against Enterococcus faecium M2481 clinical isolate expressing vanB gene by microdilution test; outline: as §1
Enterococcus faecalis [12] = assay: Antibacterial activity against Enterococcus faecalis M4449 clinical isolate expressing vanA gene by microdilution test; outline: as §1
Enterococcus faecalis [13] = assay: Antibacterial activity against Enterococcus faecalis M6383 clinical isolate expressing vanA gene by microdilution test; outline: as §1
Enterococcus faecalis [14] = assay: Antibacterial activity against Enterococcus faecalis M4992 clinical isolate expressing vanA gene by microdilution test; outline: as §1
Enterococcus faecalis [15] = assay: Antibacterial activity against Enterococcus faecalis M6534 clinical isolate expressing vanB gene by microdilution test; outline: as §1
Staphylococcus warneri = assay: Antibacterial activity against Staphylococcus warneri M6823 clinical isolate expressing mecA gene by microdilution test; outline: as §2
Staphylococcus hominis = assay: Antibacterial activity against Staphylococcus hominis M2967 clinical isolate expressing mecA gene by microdilution test; outline: as §2
[16] = system: Staphylococcus saprophyticus; assay: Antibacterial activity against Staphylococcus saprophyticus M2981 clinical isolate expressing mecA gene by microdilution test; outline: as §2
[17] = system: Staphylococcus saprophyticus; assay: Antibacterial activity against Staphylococcus saprophyticus M4070 clinical isolate expressing mecA gene by microdilution test; outline: as §2
[18] = system: Staphylococcus epidermidis; assay: Antibacterial activity against Staphylococcus epidermidis M2921 clinical isolate expressing mecA gene by microdilution test; outline: as §2
[19] = system: Staphylococcus epidermidis; assay: Antibacterial activity against Staphylococcus epidermidis M2931 by microdilution test; outline: as §2
[20] = system: Staphylococcus epidermidis; assay: Antibacterial activity against Staphylococcus epidermidis M2923 by microdilution test; outline: as §2
Staphylococcus aureus [21] = assay: Antibacterial activity against Staphylococcus aureus M6784 clinical isolate expressing mecA gene by microdilution test; outline: as §2
Staphylococcus aureus [22] = assay: Antibacterial activity against Staphylococcus aureus M2832 clinical isolate expressing mecA gene by microdilution test; outline: as §2
Staphylococcus aureus [23] = assay: Antibacterial activity against Staphylococcus aureus P239 clinical isolate expressing ermC gene by microdilution test; outline: as §2
Staphylococcus aureus [24] = assay: Antibacterial activity against Staphylococcus aureus M6276 clinical isolate expressing ermA and lnuA gene by microdilution test; outline: as §2
Staphylococcus aureus [25] = assay: Antibacterial activity against Staphylococcus aureus P204 clinical isolate expressing ermA gene by microdilution test; outline: as §2
Escherichia coli [26] = assay: Antibacterial activity against Escherichia coli M5306 clinical isolate expressing blaPER-2, blaCTX-M-2 and blaTEM-1 gene by microdilution test; outline: as §1
Escherichia coli [27] = assay: Antibacterial activity against Escherichia coli PLCA1 clinical isolate expressing blaCTX-M-2 and blaTEM-1 gene by microdilution test; outline: as §1
Escherichia coli [28] = assay: Antibacterial activity against Escherichia coli PCOS15 clinical isolate expressing blaPER-2 and blaTEM-1 gene by microdilution test; outline: as §1
Escherichia coli [29] = assay: Antibacterial activity against Escherichia coli M9884 by microdilution test; outline: as §1
Escherichia coli [30] = assay: Antibacterial activity against Escherichia coli ATCC 25922 by microdilution test; outline: as §1
Klebsiella pneumoniae = assay: Antibacterial activity against Klebsiella pneumoniae M11245 clinical isolate expressing blaKPC-2 and blaPER-2 gene by microdilution test; outline: as §1

| Molecule | MIC90 (Acinetobacter sp. [1]) [µg/mL] | MIC90 (Acinetobacter sp. [2]) [µg/mL] | MIC90 (Acinetobacter sp. [3]) [µg/mL] | MIC90 (Acinetobacter sp. [4]) [µg/mL] | MIC90 (Acinetobacter sp. [5]) [µg/mL] | MIC90 (Pseudomonas aeruginosa [6]) [µg/mL] | MIC90 (Pseudomonas aeruginosa [7]) [µg/mL] | MIC90 (Pseudomonas aeruginosa [8]) [µg/mL] | MIC90 (Pseudomonas aeruginosa [9]) [µg/mL] | MIC90 (Pseudomonas aeruginosa [10]) [µg/mL] | MIC90 (Pseudomonas aeruginosa [11]) [µg/mL] | MIC90 (Enterococcus faecium) [µg/mL] | MIC90 (Enterococcus faecalis [12]) [µg/mL] | MIC90 (Enterococcus faecalis [13]) [µg/mL] | MIC90 (Enterococcus faecalis [14]) [µg/mL] | MIC90 (Enterococcus faecalis [15]) [µg/mL] | MIC90 (Staphylococcus warneri) [µg/mL] | MIC90 (Staphylococcus hominis) [µg/mL] | MIC90 [16] [µg/mL] | MIC90 [17] [µg/mL] | also measured |
| --- | --- | --- | --- | --- | --- | --- | --- | --- | --- | --- | --- | --- | --- | --- | --- | --- | --- | --- | --- | --- | --- |
| H-GLLKKWLKKWKEFKRIVGY-NH2 | 8 | 8 | 16 | 16 | 4 | 64 | 64 | 64 | 64 | 64 | 64 | 16 | 128 | 128 | 128 | 256 | 8 | 8 | 8 | 32 | MIC90 [18]: 8 µg/mL; MIC90 [19]: 16 µg/mL; MIC90 [20]: 16 µg/mL; MIC90 (Staphylococcus aureus [21]): 32 µg/mL; MIC90 (Staphylococcus aureus [22]): 128 µg/mL; MIC90 (Staphylococcus aureus [23]): 64 µg/mL; MIC90 (Staphylococcus aureus [24]): 128 µg/mL; MIC90 (Staphylococcus aureus [25]): 64 µg/mL; MIC90 (Escherichia coli [26]): 4 µg/mL; MIC90 (Escherichia coli [27]): 64 µg/mL; MIC90 (Escherichia coli [28]): 64 µg/mL; MIC90 (Escherichia coli [29]): 32 µg/mL; MIC90 (Escherichia coli [30]): 32 µg/mL; MIC90 (Klebsiella pneumoniae): 16 µg/mL |
| CC[C@H](C)[C@H](N)C(=O)N[C@@H](CC(C)C)C(=O)N[C@@H](CCCNC(=N)N)C(=O)N[C@@H](Cc1c[nH]c2ccccc12)C(=O)N1CCC[C@H]1C(=O)N[C@@H](Cc1c[nH]c2ccccc12)C(=O)N[C@@H](Cc1c[nH]c2ccccc12)C(=O)N1CCC[C@H]1C(=O)N[C@@H](Cc1c[nH]c2ccccc12)C(=O)N[C@@H](CCCNC(=N)N)C(=O)N[C@@H](CCCNC(=N)N)C(=O)N[C@@H](CCCCN)C(N)=O.Cl.Cl.Cl.Cl.Cl [OMIGANAN PENTAHYDROCHLORIDE] (H-ILRWPWWPWRRK-NH2) | 32 | 16 | 32 | 16 | 32 | 512 | 512 | 256 | 256 | 512 | 512 | 16 | 128 | 128 | 128 | 256 | 8 | 4 | 8 | 8 | MIC90 [18]: 8 µg/mL; MIC90 [19]: 16 µg/mL; MIC90 [20]: 8 µg/mL; MIC90 (Staphylococcus aureus [21]): 32 µg/mL; MIC90 (Staphylococcus aureus [22]): 64 µg/mL; MIC90 (Staphylococcus aureus [23]): 32 µg/mL; MIC90 (Staphylococcus aureus [24]): 32 µg/mL; MIC90 (Staphylococcus aureus [25]): 64 µg/mL; MIC90 (Escherichia coli [26]): 64 µg/mL; MIC90 (Escherichia coli [27]): 64 µg/mL; MIC90 (Escherichia coli [28]): 64 µg/mL; MIC90 (Escherichia coli [29]): 64 µg/mL; MIC90 (Escherichia coli [30]): 64 µg/mL; MIC90 (Klebsiella pneumoniae): 32 µg/mL |
| H-WPKWWKWKRRWGRKKAKKRRG-NH2 | 32 | 64 | 256 | 64 | 64 | 64 | 64 | 64 | 32 | 128 | 64 | 32 | 128 | 128 | 128 | 128 | 8 | 8 | 16 | 16 | MIC90 [18]: 8 µg/mL; MIC90 [19]: 16 µg/mL; MIC90 [20]: 16 µg/mL; MIC90 (Staphylococcus aureus [21]): 32 µg/mL; MIC90 (Staphylococcus aureus [22]): 32 µg/mL; MIC90 (Staphylococcus aureus [23]): 32 µg/mL; MIC90 (Staphylococcus aureus [24]): 16 µg/mL; MIC90 (Staphylococcus aureus [25]): 64 µg/mL; MIC90 (Escherichia coli [26]): 256 µg/mL; MIC90 (Escherichia coli [27]): 128 µg/mL; MIC90 (Escherichia coli [28]): 128 µg/mL; MIC90 (Escherichia coli [29]): 128 µg/mL; MIC90 (Escherichia coli [30]): 128 µg/mL; MIC90 (Klebsiella pneumoniae): 1020 µg/mL |
| H-RIVQRIKKWLLKWKKLGY-NH2 | 32 | 64 | 256 | 64 | 64 | 64 | 64 | 32 | 64 | 64 | 64 | 16 | 128 | 128 | 128 | 256 | 8 | 8 | 8 | 8 | MIC90 [18]: 8 µg/mL; MIC90 [19]: 8 µg/mL; MIC90 [20]: 16 µg/mL; MIC90 (Staphylococcus aureus [21]): 32 µg/mL; MIC90 (Staphylococcus aureus [22]): 64 µg/mL; MIC90 (Staphylococcus aureus [23]): 64 µg/mL; MIC90 (Staphylococcus aureus [24]): 64 µg/mL; MIC90 (Staphylococcus aureus [25]): 32 µg/mL; MIC90 (Escherichia coli [26]): 64 µg/mL; MIC90 (Escherichia coli [27]): 64 µg/mL; MIC90 (Escherichia coli [28]): 64 µg/mL; MIC90 (Escherichia coli [29]): 32 µg/mL; MIC90 (Escherichia coli [30]): 32 µg/mL; MIC90 (Klebsiella pneumoniae): 8 µg/mL |
